Activity calls are given as the source filed them. The calls are words filed in the database; no cut-off is given here.
Assays:
[1] = test system: Brain; experiment: Inhibition of lipid peroxidation in Wistar rat brain homogenates by TBARS assay; type: functional, tissue-based
How it was run: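 Male Wistar rat brain homogenate autooxidized at 37 °C for 30 min with or without compound. Lipid peroxidation read by a modified thiobarbituric acid (TBARS) test; IC50 derived.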

[2] = DPPH radical scavenging activity at 100 uM relative to control; type: ADME
How it was run: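 DPPH 100 μM in ethanol; compound added in ethanol to a final 100 μM; optical density read; scavenging expressed as a percentage of the optical density of a control with excess vitamin C.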

[3] = test system: Rattus norvegicus; experiment: Memory improving activity in rat passive avoidance model assessed as effect on cycloheximide-induced amnesia at 0.1 mg/kg, po; type: functional, organism-based; design: dose 0.1 mg/kg
How it was run: (§1)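 Passive avoidance: one day after training, compound (0.1–30 mg/kg) or vehicle given orally 30 min before a retention trial. Read-out was latency to move from the light to the dark room; minimum effective dose (MED) reported.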

[4] = test system: Rattus norvegicus; experiment: Memory improving activity in po dosed rat passive avoidance model assessed as effect on cycloheximide-induced amnesia; type: functional; settings: read-out: MED; how it was run: as §1
[5] = test system: Rattus norvegicus; experiment: Toxicity in po dosed rat; type: organism-based; settings: in vivo

Structure (SMILES)	IC50 [1]	further results
CCCCc1ccc(-c2c(C)[nH]c(=O)n2Cc2ccccc2)cc1	12.4 µM	Activity [2]: 59%
CCCCCCCCCCCCCCCCCCc1ccc(-c2c(C)[nH]c(=O)n2C)cc1	> 100 µM	–
CCCCCCCCc1ccc(-c2c(C)[nH]c(=O)n2C2CCCCC2)cc1	10.3 µM	–
Cc1[nH]c(=O)n(C2CCCCC2)c1-c1ccccc1OC(C)C	21.5 µM	–
CCCCCCOc1ccc(-c2c(C)[nH]c(=O)n2C2CCCCC2)cc1	8.5 µM	Activity [3]: inactive
CCCCc1ccc(-c2c(C)[nH]c(=O)n2C(C)C)cc1	10.7 µM	Activity [2]: 78%
CCCCCCCCCCCCCCc1ccc(-c2c(C)[nH]c(=O)n2C2CCCCC2)cc1	> 100 µM	–
CCCCCCCCOc1ccc(-c2c(C)[nH]c(=O)n2C2CCCCC2)cc1	8.5 µM	minimal effective dose [4]: 30 mg/kg
CCCCCCc1ccc(-c2c(C)[nH]c(=O)n2C2CCCCC2)cc1	13.7 µM	–
CCCCCCCCCCCCc1ccc(-c2c(C)[nH]c(=O)n2C)cc1	13 µM	–
Cc1[nH]c(=O)n(C2CCCCC2)c1-c1ccc(C2CCCCC2)cc1	28.9 µM	–
Cc1[nH]c(=O)n(C2CCCCC2)c1-c1ccc(-c2ccccc2)cc1	10.9 µM	minimal effective dose [4]: 0.1 mg/kg
Cc1[nH]c(=O)n(C)c1-c1ccc(-c2ccccc2)cc1	6.3 µM	minimal effective dose [4]: 0.3 mg/kg; Activity [5]: > 1000 mg/kg
Cc1[nH]c(=O)n(C)c1-c1ccc(OCCC(C)C)cc1	6.6 µM	Activity [3]: inactive
Cc1[nH]c(=O)n(C2CCCCC2)c1-c1ccc(OCc2ccccc2)cc1	8.3 µM	minimal effective dose [4]: 0.1 mg/kg
COc1ccc(-c2c(C)[nH]c(=O)n2C2CCCCC2)cc1	20.4 µM	–
CCCCCCCCCCOc1ccc(-c2c(C)[nH]c(=O)n2C2CCCCC2)cc1	10.5 µM	minimal effective dose [4]: 0.1 mg/kg
CCCCc1ccc(-c2c(C)[nH]c(=O)n2C)cc1	10.7 µM	Activity [2]: 98%; minimal effective dose [4]: 0.1 mg/kg; Activity [5]: > 1000 mg/kg
CCCCn1c(-c2ccccc2)c(C)[nH]c1=O	> 100 µM	–
CCCCCCOc1ccc(-c2c(C)[nH]c(=O)n2C)cc1	7.3 µM	Activity [3]: inactive
CCCCCCCOc1ccc(-c2c(C)[nH]c(=O)n2C2CCCCC2)cc1	11.6 µM	–
CCCCc1ccc(-c2c(C)[nH]c(=O)n2CCCC)cc1	12 µM	–

Structure (SMILES)	IC50 [1]	further results
CCCCCCCCc1ccc(-c2c(C)[nH]c(=O)n2C)cc1	19.4 µM	–
Cc1[nH]c(=O)n(C)c1-c1ccc(C(C)(C)C)cc1	8.4 µM	–
CCCCCCCCCCCCOc1ccc(-c2c(C)[nH]c(=O)n2C)cc1	9.7 µM	minimal effective dose [4]: 0.1 mg/kg
CCCCOc1ccc(-c2c(C)[nH]c(=O)n2C2CCCCC2)cc1	13.9 µM	Activity [2]: 88%
CCCCCCCOc1ccc(-c2c(C)[nH]c(=O)n2C)cc1	5.7 µM	Activity [3]: inactive
Cc1[nH]c(=O)n(C)c1-c1ccc(Oc2ccccc2)cc1	8.1 µM	Activity [3]: inactive
Cc1[nH]c(=O)n(C2CCCCC2)c1-c1ccc(OCCC(C)C)cc1	7.2 µM	Activity [3]: inactive
CCCCCc1ccc(-c2c(C)[nH]c(=O)n2C)cc1	5.9 µM	–
CCCCCOc1ccc(-c2c(C)[nH]c(=O)n2C)cc1	4.5 µM	Activity [3]: inactive
CCCCCc1ccc(-c2c(C)[nH]c(=O)n2C2CCCCC2)cc1	10.6 µM	–
CCCCCOc1ccc(-c2c(C)[nH]c(=O)n2C2CCCCC2)cc1	9.1 µM	Activity [3]: inactive
Cc1[nH]c(=O)n(C2CCCCC2)c1-c1ccc(Oc2ccccc2)cc1	7.9 µM	minimal effective dose [4]: 0.1 mg/kg
CCCCCCCCCCCCOc1ccc(-c2c(C)[nH]c(=O)n2C2CCCCC2)cc1	52.4 µM	–
CCCCCCCCCCOc1ccc(-c2c(C)[nH]c(=O)n2C)cc1	6.9 µM	minimal effective dose [4]: 0.1 mg/kg
CCCCCCc1ccc(-c2c(C)[nH]c(=O)n2C)cc1	9 µM	minimal effective dose [4]: 0.3 mg/kg
CCCCOc1ccc(-c2c(C)[nH]c(=O)n2C)cc1	5.1 µM	minimal effective dose [4]: 0.3 mg/kg
CCCCCCCCOc1ccc(-c2c(C)[nH]c(=O)n2C)cc1	4 µM	minimal effective dose [4]: 30 mg/kg
CCCCCCCCCCc1ccc(-c2c(C)[nH]c(=O)n2C2CCCCC2)cc1	27 µM	–
CCCCCCCCCCCCCCCCCCc1ccc(-c2c(C)[nH]c(=O)n2C2CCCCC2)cc1	> 100 µM	–
CCCCc1ccc(-c2c(CC)[nH]c(=O)n2C)cc1	13.9 µM	–
Cc1[nH]c(=O)n(C)c1-c1ccccc1	> 100 µM	–
CCCCCCCCCCCCCCCCCCOc1ccc(-c2c(C)[nH]c(=O)n2C2CCCCC2)cc1	> 100 µM	–

Structure (SMILES)	IC50 [1]	further results
CCCCCCCCCCc1ccc(-c2c(C)[nH]c(=O)n2C)cc1	7.9 µM	minimal effective dose [4]: 0.3 mg/kg
CCCCCCCCCCCCc1ccc(-c2c(C)[nH]c(=O)n2C2CCCCC2)cc1	> 100 µM	–
Cc1[nH]c(=O)n(C)c1-c1ccc(CC(C)C)cc1	7.8 µM	minimal effective dose [4]: 30 mg/kg
CCCc1ccc(-c2c(C)[nH]c(=O)n2C)cc1	21.5 µM	–
CCCCCCCCCCCCCCCCCCOc1ccc(-c2c(C)[nH]c(=O)n2C)cc1	> 100 µM	–
CCCCCCCc1ccc(-c2c(C)[nH]c(=O)n2C)cc1	8.4 µM	minimal effective dose [4]: 30 mg/kg
Cc1ccc(-c2c(C)[nH]c(=O)n2C)cc1	85.3 µM	–
Cc1[nH]c(=O)n(C2CCCCC2)c1-c1ccc(CC(C)C)cc1	10.9 µM	–
Cc1[nH]c(=O)n(C2CCCCC2)c1-c1ccc(OC(C)C)cc1	13 µM	–
CCCc1ccc(-c2c(C)[nH]c(=O)n2C2CCCCC2)cc1	13.9 µM	–
CCCCc1ccc(-c2c(C)[nH]c(=O)n2-c2ccccc2)cc1	16.6 µM	–
CCCCc1ccc(-c2c(C)[nH]c(=O)n2C2CCCCC2)cc1	27.1 µM	–
COc1ccc(-c2c(C)[nH]c(=O)n2C)cc1	147 µM	–
Cc1[nH]c(=O)n(C2CCCCC2)c1-c1ccccc1	47.6 µM	–
Cc1[nH]c(=O)n(C)c1-c1ccc(OCc2ccccc2)cc1	6.7 µM	Activity [3]: inactive
Cc1[nH]c(=O)n(C)c1-c1ccc(C2CCCCC2)cc1	10 µM	minimal effective dose [4]: 0.1 mg/kg; Activity [5]: > 1000 mg/kg
CCCCCCCCCCCCCCc1ccc(-c2c(C)[nH]c(=O)n2C)cc1	43.8 µM	–
CCCCCCCc1ccc(-c2c(C)[nH]c(=O)n2C2CCCCC2)cc1	8.7 µM	–
Cc1[nH]c(=O)n(C)c1-c1ccc(OC(C)C)cc1	20.4 µM	–
Cc1[nH]c(=O)n(C2CCCCC2)c1-c1cccc(OC(C)C)c1	10.4 µM	–

Reference: ChEMBL document CHEMBL1143188, “5-Aryl-imidazolin-2-ones as a scaffold for potent antioxidant and memory-improving activity” (Bioorg Med Chem Lett, 2008)
